In ChEMBL document CHEMBL1138426, “Synthesis and DNA-binding ability of C2R-fluoro substituted DC-81 and its dimers” (Bioorg Med Chem Lett, 2007):

Tests used:
DNA [1] = test: Binding affinity to calf thymus DNA at 1:5 (compound:DNA) molar ratio in pH 7.0, 37 degC after 18 hrs by thermal denaturation study; assay type: nucleic-acid assay; conditions: Bos taurus
Outline: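 Thermal denaturation of calf thymus DNA at pH 7.00 ± 0.01. The buffer was aqueous sodium phosphate (10 mM sodium phosphate + 1 mM EDTA). DNA was 100 μM and compound 20 μM, a 1:5 molar ratio. The mix was incubated at 37 °C for 0, 18 or 36 h before melting. ΔTm is the shift from the Tm of DNA alone (mean of 10 determinations), ±0.1–0.2 °C.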

DNA [2] = test: Binding affinity to calf thymus DNA at 1:5 (compound:DNA) molar ratio in pH 7.0, 37 degC after 36 hrs by thermal denaturation study; conditions: Bos taurus

SMILES | ΔTm (DNA [1]) [°C] | ΔTm (DNA [2]) [°C]
COc1cc2c(cc1OCCCCCOc1cc3c(cc1OC)C(=O)N1C[C@H](F)C[C@H]1C=N3)N=C[C@@H]1C[C@@H](F)CN1C2=O | 16.9 | 18.8
COc1cc2c(cc1OCCCCOc1cc3c(cc1OC)C(=O)N1C[C@H](F)C[C@H]1C=N3)N=C[C@@H]1C[C@@H](F)CN1C2=O | 12.4 | 14
COc1cc2c(cc1OCCCOc1cc3c(cc1OC)C(=O)N1C[C@H](F)C[C@H]1C=N3)N=C[C@@H]1C[C@@H](F)CN1C2=O | 5.2 | 6.2
COc1cc2c(cc1O)N=C[C@@H]1C[C@@H](F)CN1C2=O | 2.1 | 2.3
COc1cc2c(cc1O)N=C[C@@H]1CCCN1C2=O | 0.7 | 0.7
COc1cc2c(cc1OCCCOc1cc3c(cc1OC)C(=O)N1CCC[C@H]1C=N3)N=C[C@@H]1CCCN1C2=O | 15.1 | 
